Reference: ChEMBL document CHEMBL1156720, “Synthesis and antimicrobial activity of dermaseptin S1 analogues” (Bioorg Med Chem, 2008)
≈ marks a conversion by molar mass, not a printed value. Where “and” joins values, the source holds several entries; their conditions need not be identical. Equal values may be shown once. Square brackets hold non-standard residues; d marks the D form. Peptide text beside a SMILES is read from it. 1Nal = N[C@@H](Cc1cccc2ccccc12)C(=O)O; 2Nal = N[C@@H](Cc1ccc2ccccc2c1)C(=O)O; hPhe = N[C@@H](CCc1ccccc1)C(=O)O

Legend:
[1] = system: Staphylococcus aureus; experiment: Antibacterial activity against Staphylococcus aureus Cowan 1 NCTC 8530 after 3 hrs by microdilution serial twofold assay; format: functional; settings: Cowan 1, 3 h, read-out: LD50 (the source's name)
In short: (§1)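 Mueller Hinton Broth static cultures grown at 37 °C and diluted to 5 × 10⁵ CFU/mL. Peptides were tested by twofold serial microdilution starting from 100 μg/mL in a final volume of 200 μL, with peptide-free controls. After 3 h incubation, cultures were serially 10-fold diluted in PBS and plated on Mueller Hinton Agar. Counts were taken after 24 h at 37 °C. Value is the dose giving 50% bacterial lethality.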

[2] = system: Escherichia coli; experiment: Antibacterial activity against Escherichia coli HB101 after 24 hrs by microdilution serial twofold assay; format: functional; settings: HB101, 24 h
In short: (§2)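 Bacteria grown in static culture at 37 °C in Mueller Hinton broth and diluted to 5 × 10⁵ CFU/mL. Peptides were tested by twofold serial microdilution starting from 100 μg/mL, with peptide-free control wells. The MIC was the lowest concentration with no rise in turbidity after overnight incubation at 37 °C. Values are means of at least two independent experiments run in duplicate.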

[3] = Toxicity assessed as hemolytic activity in human red blood cells after 30 mins; format: cell-based, Erythrocyte; settings: read-out: HD50
In short: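 Serially diluted peptides were incubated with 10⁸ washed human RBC (100 µL) for 30 min at 37 °C with agitation. After centrifugation at 900g for 10 min, haemoglobin in the supernatant was read at 550 nm. Distilled water gave maximal lysis. HC₅₀ is the mean from at least two independent experiments run in triplicate.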

[4] = system: Leishmania major; experiment: Antileishmanial activity against Leishmania major MHOM/IL/67/JERICHO-2 after 24 hrs by dye exclusion method; format: functional
In short: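 Promastigotes were grown at 25 °C in medium 199 with 20% heat-inactivated FCS, penicillin/streptomycin, L-glutamine, HEPES, adenine, hemin and biotin. They were resuspended at 5 × 10⁵ viable cells/mL and exposed to serial peptide dilutions at 25 °C with agitation. Viability was counted by trypan blue exclusion in a haemocytometer.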

[5] = system: Leishmania major; experiment: Antileishmanial activity against Leishmania major MHOM/IL/67/JERICHO-2 assessed as protozoal viability after 24 hrs by dye exclusion method; format: functional
In short: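 Promastigotes grown at 25 °C in supplemented medium 199 containing 20% heat-inactivated FCS, then resuspended at 5 × 10⁵ viable/mL with serially diluted peptides. After 24 h at 25 °C with agitation, viable cells were counted by haemocytometer using trypan blue exclusion. LC₅₀ is the 50% survival reduction versus an untreated culture, fitted by nonlinear regression. Run in triplicate.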

[6] = system: Escherichia coli; experiment: Antibacterial activity against Escherichia coli HB101 after 3 hrs by microdilution serial twofold assay; format: functional; settings: HB101, 3 h, read-out: LD50 (the source's name); in short: as §1
[7] = system: Staphylococcus aureus; experiment: Antibacterial activity against Staphylococcus aureus Cowan 1 NCTC 8530 after 24 hrs by microdilution serial twofold assay; format: functional; settings: Cowan 1, 24 h; in short: as §2
[8] = system: Staphylococcus aureus; experiment: Antibacterial activity against multi drug-resistant Staphylococcus aureus after 24 hrs by microdilution serial twofold assay; format: functional
In short: (§3)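 Mueller Hinton Broth cultures grown statically at 37 °C and diluted to 5 × 10⁵ CFU/mL. Twofold serial microdilution from 100 μg/mL peptide, final volume 200 μL, with peptide-free controls. MIC is the lowest concentration with no turbidity increase after overnight incubation at 37 °C. Means come from at least two independent experiments run in duplicate.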

[9] = system: Candida albicans; experiment: Antifungal activity against wild type Candida albicans by broth microdilution method; format: functional
In short: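 Wild-strain yeast was tested in triplicate by broth microdilution following NCCLS recommendations. The MIC was the lowest peptide concentration with no increase in turbidity after overnight incubation at 37 °C.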

[10] = system: Pseudomonas aeruginosa; experiment: Antibacterial activity against Pseudomonas aeruginosa ATCC 15442 after 24 hrs by microdilution serial twofold assay; format: functional; settings: ATCC 15442, 24 h
[11] = system: Bacillus subtilis; experiment: Antibacterial activity against Bacillus subtilis ATCC 9466 after 24 hrs by microdilution serial twofold assay; format: functional; settings: ATCC 9466, 24 h
[12] = system: Pseudomonas aeruginosa; experiment: Antibacterial activity against multi drug-resistant Pseudomonas aeruginosa after 24 hrs by microdilution serial twofold assay; format: functional; in short: as §3
[13] = system: Staphylococcus aureus; experiment: Antibacterial activity against Staphylococcus aureus ATCC 6538P after 24 hrs by microdilution serial twofold assay; format: functional
[14] = system: Stenotrophomonas maltophilia; experiment: Antibacterial activity against Stenotrophomonas maltophilia FC after 24 hrs by microdilution serial twofold assay; format: functional; in short: as §2
[15] = system: Burkholderia cepacia; experiment: Antibacterial activity against Burkholderia cepacia 6/06 after 24 hrs by microdilution serial twofold assay; format: functional; in short: as §2

| Compound | LC50 [1] [µM] | MIC [2] [µM] | HC50 at 0.5 h [3] [µM] | MIC [4] | LC50 [5] | LC50 [6] [µM] | MIC [7] [µM] | MIC [8] [µM] | MIC [9] [µM] | MIC [10] [µM] | MIC [11] [µM] | MIC [12] [µM] | MIC [13] [µM] | MIC [14] [µM] | MIC [15] [µM] |
| --- | --- | --- | --- | --- | --- | --- | --- | --- | --- | --- | --- | --- | --- | --- | --- |
| H-ALWKTMLKKLGTMALHAGKAALGAAADTI-NH2 | < 1.5 | 2.7 | > 100 | 25 µg/mL and 6.1 µM | 9.6 µg/mL and 2.3 µM | 2.2 | 2.7 |  |  |  |  |  |  |  |  |
| H-KALWKTMLKKLGTMAL-NH2 | 2.7 | 2.6 | > 100 |  |  | < 0.8 | 20.8 | > 42 | 10.1 | 5.2 | 21 | 21 | 2.6 | 21 | 42 |
| CSCC[C@H](NC(=O)[C@@H](NC(=O)CNC(=O)[C@H](CC(C)C)NC(=O)[C@H](CCCCN)NC(=O)[C@H](CCCCN)NC(=O)[C@H](CC(C)C)NC(=O)[C@H](CCSC)NC(=O)[C@@H](NC(=O)[C@H](CCCCN)NC(=O)[C@H](Cc1cccc2ccccc12)NC(=O)[C@H](CC(C)C)NC(=O)[C@H](C)NC(=O)[C@@H](N)CCCCN)[C@@H](C)O)[C@@H](C)O)C(=O)N[C@@H](C)C(=O)N[C@@H](CC(C)C)C(N)=O (H-KAL[1Nal]KTMLKKLGTMAL-NH2) | 0.8 | 1.2 (≈ 2.21 µg/mL) | 80 |  |  | < 0.8 | 5.1 (≈ 9.4 µg/mL) | 21 (≈ 38.7 µg/mL) | 10.5 (≈ 19.4 µg/mL) | 2.6 (≈ 4.79 µg/mL) | 5.2 (≈ 9.59 µg/mL) | 10.5 (≈ 19.4 µg/mL) | 1.3 (≈ 2.4 µg/mL) | 21 (≈ 38.7 µg/mL) | 42 (≈ 77.4 µg/mL) |
| H-ALYKTMLKKLGTMAL-NH2 | > 46.7 | > 46.7 | > 100 |  |  | > 46.7 | > 46.7 | > 45 | > 45 | > 45 | > 45 | > 45 | > 45 | > 45 | > 45 |
| CSCC[C@H](NC(=O)[C@@H](NC(=O)CNC(=O)[C@H](CC(C)C)NC(=O)[C@H](CCCCN)NC(=O)[C@H](CCCCN)NC(=O)[C@H](CC(C)C)NC(=O)[C@H](CCSC)NC(=O)[C@@H](NC(=O)[C@H](CCCCN)NC(=O)[C@H](CCc1ccccc1)NC(=O)[C@H](CC(C)C)NC(=O)[C@H](C)N)[C@@H](C)O)[C@@H](C)O)C(=O)N[C@@H](C)C(=O)N[C@@H](CC(C)C)C(N)=O (H-AL[hPhe]KTMLKKLGTMAL-NH2) | 9.3 | 11.7 (≈ 19.6 µg/mL) | > 100 |  |  | 3 | 46.8 (≈ 78.6 µg/mL) | > 46 | 5.8 (≈ 9.74 µg/mL) | > 46 | 23 (≈ 38.6 µg/mL) | 46 (≈ 77.2 µg/mL) | 5.8 (≈ 9.74 µg/mL) | 23 (≈ 38.6 µg/mL) | 23 (≈ 38.6 µg/mL) |
| H-ALWKTMLKKLGTM-NH2 | 50.6 | 50.6 | > 100 | 100 µg/mL and 50.6 µM | 50 µg/mL and 25.3 µM | 22.7 | > 50.6 |  |  |  |  |  |  |  |  |
| H-ALWKTMLKKLGT-NH2 | 54 | > 54 | > 100 | 100 µg/mL and 54.2 µM | 50 µg/mL and 27.1 µM | 54 | > 54 |  |  |  |  |  |  |  |  |
| H-ALLKTMLKKLGTMAL-NH2 | 12 | 23.9 | > 100 |  |  | 6 | > 47.9 | > 48 | 12 | > 48 | 24 | > 48 | 24 | > 48 | > 48 |
| H-ALWKTMLKKLGTMAL-NH2 | 2.7 | 2.9 | > 100 | 50 µg/mL and 22.8 µM | 19 µg/mL and 8.7 µM | 1.4 | 11.5 | > 47 | 23.7 | > 47 | 5.7 | > 47 | 5.7 | > 45 | 23.7 |
| H-ALWKTMLKKLGTMALHAGK-NH2 | 10.7 | 3.6 | > 100 | 50 µg/mL and 17.9 µM | 22 µg/mL and 7.9 µM | < 1.8 | 35.9 |  |  |  |  |  |  |  |  |
| CSCC[C@H](NC(=O)[C@@H](NC(=O)CNC(=O)[C@H](CC(C)C)NC(=O)[C@H](CCCCN)NC(=O)[C@H](CCCCN)NC(=O)[C@H](CC(C)C)NC(=O)[C@H](CCSC)NC(=O)[C@@H](NC(=O)[C@H](CCCCN)NC(=O)[C@H](Cc1ccc2ccccc2c1)NC(=O)[C@H](CC(C)C)NC(=O)[C@H](C)N)[C@@H](C)O)[C@@H](C)O)C(=O)N[C@@H](C)C(=O)N[C@@H](CC(C)C)C(N)=O (H-AL[2Nal]KTMLKKLGTMAL-NH2) | 2.5 | 2.8 (≈ 4.8 µg/mL) | > 100 |  |  | 0.9 | 11.5 (≈ 19.7 µg/mL) | > 25 | 11.2 (≈ 19.2 µg/mL) | 5.6 (≈ 9.61 µg/mL) | 5.6 (≈ 9.61 µg/mL) | 11.2 (≈ 19.2 µg/mL) | 2.8 (≈ 4.8 µg/mL) | 25 (≈ 42.9 µg/mL) | 25 (≈ 42.9 µg/mL) |
| H-ALFKTMLKKLGTMAL-NH2 | 16.7 | 23.5 | > 100 |  |  | 4.5 | > 47.1 | > 46 | 5.8 | > 46 | 23 | > 46 | 23 | > 46 | > 46 |
| H-ALHKTMLKKLGTMAL-NH2 | > 44.9 | > 44.9 | > 100 |  |  | > 44.9 | > 44.9 | > 45 | > 45 | > 45 | > 45 | > 45 | > 45 | > 45 | > 45 |
| CSCC[C@H](NC(=O)[C@@H](NC(=O)CNC(=O)[C@H](CC(C)C)NC(=O)[C@H](CCCCN)NC(=O)[C@H](CCCCN)NC(=O)[C@H](CC(C)C)NC(=O)[C@H](CCSC)NC(=O)[C@@H](NC(=O)[C@H](CCCCN)NC(=O)[C@H](Cc1cccc2ccccc12)NC(=O)[C@H](CC(C)C)NC(=O)[C@H](C)N)[C@@H](C)O)[C@@H](C)O)C(=O)N[C@@H](C)C(=O)N[C@@H](CC(C)C)C(N)=O (H-AL[1Nal]KTMLKKLGTMAL-NH2) | 2.4 | 2.8 (≈ 4.8 µg/mL) | 75 |  |  | 0.9 | 11.5 (≈ 19.7 µg/mL) | 22.5 (≈ 38.6 µg/mL) | 11.2 (≈ 19.2 µg/mL) | 5.6 (≈ 9.61 µg/mL) | 11.2 (≈ 19.2 µg/mL) | 11.2 (≈ 19.2 µg/mL) | 2.8 (≈ 4.8 µg/mL) | 22.5 (≈ 38.6 µg/mL) | 25 (≈ 42.9 µg/mL) |
| H-ALWKTMLKKLGTMA-NH2 | 28.3 | 48.8 | > 100 | 100 µg/mL and 48.8 µM | 50 µg/mL and 24.4 µM | 20.5 | > 48.8 |  |  |  |  |  |  |  |  |
